Calls of active or inactive are those of the source. The calls are words filed in the database; no cut-off is given here.
Legend:
[1] = test system: Panel (Carcinoma cell lines); test: Mean graph mid point for growth inhibition of human cancer cell lines; assay type: functional; design: unit not given here
How it was run: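 Mean graph midpoint of growth inhibition, taken across all human cancer cell lines successfully tested. Compounds were tested at concentrations up to […], and GI50 is the concentration giving 50% growth inhibition.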

SN12C = test: Growth inhibitory activity against human renal SN12C cell line; assay type: functional
How it was run: (§1)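 Growth inhibition in human cancer cell culture. GI50 is the concentration giving 50% growth inhibition. Compounds were tested at concentrations up to […].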

[2] = Growth inhibitory activity against human CNSSF-539 cell line; assay type: functional; how it was run: as §1
[3] = target: T1, DNA topoisomerase 1 (Homo sapiens) (UniProt P11387); test: Induction of topoisomerase I mediated DNA cleavage; Activity similar to parent compound 1
T1 sequence (whole entry): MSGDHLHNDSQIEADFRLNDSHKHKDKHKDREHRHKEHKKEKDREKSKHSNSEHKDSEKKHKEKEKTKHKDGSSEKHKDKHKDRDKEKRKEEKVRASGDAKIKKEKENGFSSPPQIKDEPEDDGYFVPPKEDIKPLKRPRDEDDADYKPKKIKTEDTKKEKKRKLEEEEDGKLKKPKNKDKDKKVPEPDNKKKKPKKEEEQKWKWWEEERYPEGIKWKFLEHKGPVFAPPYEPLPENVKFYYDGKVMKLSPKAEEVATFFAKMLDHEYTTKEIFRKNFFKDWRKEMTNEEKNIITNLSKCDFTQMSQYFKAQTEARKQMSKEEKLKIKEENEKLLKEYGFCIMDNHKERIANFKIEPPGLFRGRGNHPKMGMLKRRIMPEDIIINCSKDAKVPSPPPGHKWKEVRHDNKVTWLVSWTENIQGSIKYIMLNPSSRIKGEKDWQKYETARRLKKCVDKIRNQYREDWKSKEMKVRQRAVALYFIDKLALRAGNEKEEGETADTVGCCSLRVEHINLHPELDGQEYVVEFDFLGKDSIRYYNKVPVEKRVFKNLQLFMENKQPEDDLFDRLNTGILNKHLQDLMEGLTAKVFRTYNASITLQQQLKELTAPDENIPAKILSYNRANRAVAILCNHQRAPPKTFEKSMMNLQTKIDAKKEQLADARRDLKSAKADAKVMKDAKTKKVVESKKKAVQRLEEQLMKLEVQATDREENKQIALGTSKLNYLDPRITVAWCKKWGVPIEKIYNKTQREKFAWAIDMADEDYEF

HCT-116 = test: Growth inhibitory activity against human colon HCT116 cell line; assay type: functional; how it was run: as §1
UACC-62 = test: Growth inhibitory activity against human melanoma UACC-62 cell line; assay type: functional; how it was run: as §1
HOP-62 = test: Growth inhibitory activity against human lung HOP-62 cell line; assay type: functional; how it was run: as §1
MDA-MB-435 = test: Growth inhibitory activity against human breast MDA-MB-435 cell line; assay type: functional; how it was run: as §1
DU-145 = test: Growth inhibitory activity against human prostate DU-145 cell line; assay type: functional; how it was run: as §1
[4] = target: T1, DNA topoisomerase 1 (Homo sapiens); test: Induction of topoisomerase I mediated DNA cleavage; Greater activity than parent compound 1
OVCAR-3 = test: Growth inhibitory activity against human ovarian OVCAR-3 cell line; assay type: functional; how it was run: as §1
[5] = target: T1, DNA topoisomerase 1 (Homo sapiens); test: Induction of topoisomerase I mediated DNA cleavage; Activity similar to 1 uM camptothecin
[6] = target: T1, DNA topoisomerase 1 (Homo sapiens); test: Induction of topoisomerase I mediated DNA cleavage; greater activity than parent compound 1
[7] = target: T1, DNA topoisomerase 1 (Homo sapiens); test: Induction of topoisomerase I mediated DNA cleavage; weak activity
[8] = target: T1, DNA topoisomerase 1 (Homo sapiens); test: Induction of topoisomerase I mediated DNA cleavage; Activity similar to 1 uM camptothecin; weak activity

| SMILES | Mean graph mid point [1] | GI50 (SN12C) [nM] | GI50 [2] [nM] | DNA cleavage [3] | GI50 (HCT-116) [nM] | GI50 (UACC-62) [nM] | GI50 (HOP-62) [nM] | GI50 (MDA-MB-435) [nM] | GI50 (DU-145) [nM] | DNA cleavage [4] | GI50 (OVCAR-3) [nM] | DNA cleavage [5] | DNA cleavage [6] | DNA cleavage [7] | DNA cleavage [8] |
| --- | --- | --- | --- | --- | --- | --- | --- | --- | --- | --- | --- | --- | --- | --- | --- |
| COc1cc2c3c(n(C)c(=O)c2cc1OC)-c1cc2c(cc1C3=O)OCO2 | 20 | 68000 | 41000 | Activity similar to parent compound 1 | 35000 | 4200 | 1300 | 96000 | 37000 | – | – | – | – | – | – |
| CC[C@@]1(O)C(=O)OCc2c1cc1n(c2=O)Cc2cc3ccccc3nc2-1 [CAMPTOTHECIN] | 0.04 | – | 10 | – | – | – | – | – | – | Active | – | – | – | – | – |
| O=C1c2ccccc2-c2c1c1ccccc1c(=O)n2CCCO | – | – | 52500 | Activity similar to parent compound 1 | – | – | – | – | – | – | – | – | – | – | – |
| O=C1c2ccccc2-c2c1c1ccccc1c(=O)n2CCN1CCOCC1 | 67.6 | 93300 | 85100 | – | 36300 | 29500 | > 100000 | > 100000 | > 100000 | Greater activity than compound 1 | 81300 | – | – | – | – |
| O=C1c2ccccc2-c2c1c1ccccc1c(=O)n2CCCn1ccnc1 | 1.86 | – | 2340 | – | – | – | – | – | – | – | – | Activity similar to 1 uM camptothecin | – | – | – |
| Cl.NCCn1c2c(c3ccccc3c1=O)C(=O)c1ccccc1-2 | 0.53 | 490 | 210 | – | 270 | 920 | 620 | 920 | 760 | – | 710 | – | greater activity than compound 1 | – | – |
| COc1cc2c3c(n(CCN)c(=O)c2cc1OC)-c1cc2c(cc1C3=O)OCO2.Cl | 0.34 | 360 | 1300 | – | 68 | 140 | 580 | 1040 | 400 | Greater activity than compound 1 | 860 | – | – | – | – |
| Cl.NCCCn1c2c(c3ccccc3c1=O)C(=O)c1cc3c(cc1-2)OCO3 | 0.25 | 190 | 430 | – | 680 | 180 | 280 | 1820 | 60 | – | 1450 | – | – | Weak activity | – |
| CCn1c2c(c3cc(OC)c(OC)cc3c1=O)C(=O)c1cc3c(cc1-2)OCO3 | 2.4 | 3600 | 2000 | – | 2600 | 2100 | 2200 | 2600 | 2300 | – | 3000 | – | – | – | +/- |
| N=C(N)NCCCn1c2c(c3ccccc3c1=O)C(=O)c1ccccc1-2.O=C(O)C(F)(F)F | 9.77 | 230 | 370 | – | 22400 | 11000 | 690 | 25700 | 7590 | Greater activity than compound 1 | 18200 | – | – | – | – |
| Cl.Cl.O=C1c2ccccc2-c2c1c1ccccc1c(=O)n2CCCNCCCn1ccnc1 | 1 | 2000 | 1070 | Activity similar to parent compound 1 | 1580 | 6920 | 410 | 1450 | 410 | – | 1780 | – | – | – | – |
| COc1cc2c(cc1OC)-c1c(c3ccccc3c(=O)n1CCCN)C2=O.Cl | 0.62 | – | 2930 | Activity similar to parent compound 1 | – | – | – | – | – | – | – | – | – | – | – |
| O=C1c2cc3c(cc2-c2c1c1ccccc1c(=O)n2CCCBr)OCO3 | 9.77 | 230 | 370 | – | 22400 | – | – | 25700 | 7590 | – | 18200 | – | – | Weak activity | – |
| CN(C)CCCn1c2c(c3ccccc3c1=O)C(=O)c1ccccc1-2 | 1.86 | 910 | – | – | 580 | 510 | 1740 | 2820 | 1320 | – | 1700 | – | greater activity than compound 1 | – | – |
| O=C1c2ccccc2-c2c1c1ccccc1c(=O)n2CCO | – | – | 12200 | Activity similar to parent compound 1 | – | – | – | – | – | – | – | – | – | – | – |
| COc1cc2c3c(n(CCCN(C)C)c(=O)c2cc1OC)-c1cc2c(cc1C3=O)OCO2 | 0.35 | 900 | 190 | – | 120 | 540 | 18 | 650 | 140 | Greater activity than compound 1 | 1400 | – | – | – | – |
| CCn1c2c(c3ccccc3c1=O)C(=O)c1cc3c(cc1-2)OCO3 | 51.3 | > 100000 | 40700 | – | 95500 | 20000 | 36300 | > 100000 | > 100000 | – | 89100 | – | greater activity than compound 1 | – | – |
| Cl.NCCCCn1c2c(c3ccccc3c1=O)C(=O)c1ccccc1-2 | 0.16 | 40 | 100 | – | 100 | 50 | 80 | 840 | 10 | – | 520 | – | greater activity than compound 1 | – | – |
| COc1cc2c3c(n(CCCNCCO)c(=O)c2cc1OC)-c1cc2c(cc1C3=O)OCO2.Cl | 0.11 | > 10 | 40 | – | – | – | – | – | > 10 | Greater activity than compound 1 | 350 | – | – | – | – |
| O=C1c2ccccc2-c2c1c1ccccc1c(=O)n2CCN1CCNCC1 | 1.86 | 2190 | 1990 | – | 580 | 1380 | 1910 | 1950 | 3090 | – | 1120 | – | – | Weak activity | – |
| O=C1c2ccccc2-c2c1c1ccccc1c(=O)n2CCCl | – | – | 2240 | – | – | – | – | – | – | – | – | – | – | – | +/- |
| COc1cc2c3c(n(CCCN)c(=O)c2cc1OC)-c1cc2c(cc1C3=O)OCO2.Cl | 0.16 | – | 260 | – | – | – | – | – | – | – | – | – | greater activity than compound 1 | – | – |
| O=C1c2ccccc2-c2c1c1ccccc1c(=O)n2CCNCCO | 1.9 | 950 | 1650 | – | 1120 | 1420 | 1620 | 2560 | 1280 | – | 3850 | – | – | Weak activity | – |
| Cl.NCCCn1c2c(c3ccccc3c1=O)C(=O)c1ccccc1-2 | 0.32 | 160 | 250 | – | 180 | 260 | 200 | 780 | 220 | – | 1380 | – | greater activity than compound 1 | – | – |
| CCCn1c2c(c3ccccc3c1=O)C(=O)c1cc3c(cc1-2)OCO3 | 66.1 | > 100000 | > 100000 | Activity similar to parent compound 1 | 30200 | > 100000 | > 100000 | > 100000 | > 100000 | – | 20900 | – | – | – | – |
